DDE Tn6 FP inh: disrupts Tn6 cyclic peptide binding to fibrin D-Dimer-E complex. 0.21% of 370,000 active. P02675. Fibrin DD(E) TRITC-Tn6 fluorescence polarization displacement. inhibition, % at 8.3 µM. AID 720509;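 active means inhibition above a per-campaign cutoff: mean of compounds within control limits plus 3 SD, cut at about 15% in these data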;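 further: 0% = median of all compound wells on the plate and 100% = blocking peptide control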
SIAE primary: blocks human sialic acid acetylesterase. SIAE FP-Rh probe binding, fluorescence polarization. 0.69% of 370,000 active. inhibition, % at 9.66 µM. Q9HAT2. AID 1053197;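 active means inhibition above a cutoff: mean of compounds within the control limits plus 3 SD of those, cut at about 17% in these data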;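 further: 0% = plate median of compound wells and 100% = probe without SIAE protein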
TCR CD3 inh: inhibitors of human TCR-CD3 interaction. inhibition, % at 9.4 µM. AID 651800. 0.37% of 360,000 active. TAMRA-labeled TCR probe fluorescence, biochemical;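 further: recombinant mutant TCR 2C K166C tagged with TAMRA read by polarization; 0% = receptor in buffer alone and 100% = receptor with positive control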
HTRA1 inh: blocks human HTRA1 serine peptidase; Q92743; recombinant HTRA1, FP-rhodamine activity-based probe, fluorescence polarization; inhibition, % at 5.96 µM; 0.5% of 340,000 active; in the data active means inhibition above about 36%;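 further: 0% = enzyme with DMSO and 100% = wells lacking enzyme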
mABHD4 FP: ABHD4 (mouse) inhibition, primary FP screen. AID 720543. Q8VD66. 0.54% of 370,000 active. inhibition, % at 8.92 µM. purified mABHD4, FP-Rh probe fluorescence polarization;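 active means inhibition exceeding the mean over every tested compound plus 3 SD, cut at about 30% in these data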;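 further: 0% = plate median of compound wells and 100% = S159A mutant with DMSO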
Target sequence (Q8VD66 whole entry, looked up): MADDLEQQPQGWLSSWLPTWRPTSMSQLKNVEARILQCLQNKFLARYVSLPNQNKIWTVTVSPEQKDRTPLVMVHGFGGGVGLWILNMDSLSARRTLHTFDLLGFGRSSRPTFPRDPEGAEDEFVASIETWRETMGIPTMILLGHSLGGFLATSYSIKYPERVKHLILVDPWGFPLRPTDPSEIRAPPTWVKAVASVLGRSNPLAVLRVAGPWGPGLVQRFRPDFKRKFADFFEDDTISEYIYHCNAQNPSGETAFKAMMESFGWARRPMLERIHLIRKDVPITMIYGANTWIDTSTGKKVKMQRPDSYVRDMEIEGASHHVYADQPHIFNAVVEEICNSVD
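Assay system: mouse ABHD4 enzyme, wild type / Also added: fluorescent activity-based probe FP-Rh / Doses: single nominal dose of 8.92 µM, 0.89% DMSO final / Timing: 45 min compound pre-incubation plus 60 min probe step, 25 °C / Signal: FP readout, ex 525 nm / em 598 nm / Control set: S159A mutant/DMSO as 100%, compound-well median as 0%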
DDE Tn7 FP inh: disrupts Tn7 cyclic peptide binding to fibrin D-Dimer-E complex | P02675 | 0.13% of 370,000 active | AID 720508 | FP displacement of FITC-Tn7 peptide from fibrin DD(E); 0% = median of compound wells per plate | inhibition, % at 8.3 µM;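 active means inhibition above the mean of compounds falling within the control limits plus 3 SD of them, cut at about 14% in these data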;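 further: 0% = plate median of compound wells and 100% = 10 µM Aha-Tn7 peptide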
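Assay system: Fibrin-DD(E) protein isolated from polymerized human fibrin clots; read-out basis: percent inhibition; medium: Tris/NaCl/CaCl2 buffer, pH 7.8; signal: FP measurement; incubation: 10 min plus 3 h, room temperature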
HTRA1 inh conf: confirmation of human HTRA1 inhibitors; 66% of 1,600 active; inhibition, % at 5.96 µM; shares compounds with HTRA1 inh; recombinant HTRA1, FP-rhodamine activity-based probe, fluorescence polarization;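 active means mean inhibition over three repeats above a set limit taken from the earlier primary screen, cut at about 37% in these data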;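 further: 0% = HTRA1 with DMSO and 100% = wells lacking HTRA1; inhibitors block probe binding so polarization drops and inhibition rises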
BSA probe FL: BSA probe counter-screen for TCR-CD3 inhibitors | shares compounds with TCR CD3 inh | TAMRA-labeled BSA probe fluorescence counterscreen | inhibition, % at 9.4 µM | 10% of 1,200 active; in the data active means inhibition above about 23%;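 further: 0% = buffer low control and 100% = reference high control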
TCR-CD3 inh conf: TCR-CD3 interaction inhibition, confirmation. shares compounds with TCR CD3 inh. TAMRA-labeled TCR probe fluorescence binding assay. inhibition, % at 9.4 µM. 48% of 1,200 active
DDE Tn6 FP ctr: counter-screen for inhibitors of Tn6 peptide binding to fibrin DD(E) | shares compounds with DDE Tn6 FP inh | TRITC-Tn6 fluorescence polarization displacement; 0% = median of compound wells, not DMSO | inhibition, % at 8.3 µM | 2% of 680 active;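 active means inhibition above the mean of test compounds lying between the control limits plus 3 SD of those, cut at about 14% in these data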;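 further: 0% = median of compound wells and 100% = wells with Aha-Tn7 blocking peptide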
DDE Tn6 confirm: DD(E)-Tn6 binding inhibition, FP confirmation | shares compounds with DDE Tn6 FP inh | FP displacement of TRITC-Tn6 peptide from DD(E); 0% = per-plate median of test wells | inhibition, % at 8.3 µM | 10% of 680 active | AID 720631;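 active means inhibition above the mean of compounds lying within the control limits plus 3 SD, cut at about 16% in these data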;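 further: 100% = high control wells holding a competing inhibitor peptide at 10 µM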
mABHD4 conf: confirmation of mouse ABHD4 inhibitors; inhibition, % at 8.92 µM; shares compounds with mABHD4 FP; purified mABHD4, FP-Rh probe fluorescence polarization; 55% of 1,800 active; AID 720658;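 active means mean inhibition across replicates above the hit cutoff set in the primary screen, cut at about 30% in these data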;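 further: 0% = wild-type ABHD4 with DMSO and 100% = catalytically dead S159A mutant with DMSO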
SIAE inh conf: human SIAE inhibition, confirmation; AID 1117263; inhibition, % at 9.66 µM; 13% of 2,300 active; SIAE FP-Rh activity-based probe, fluorescence polarization; shares compounds with SIAE primary;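 active means mean inhibition of the replicates above the hit cutoff set in the primary screen, cut at about 17% in these data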;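 further: 0% = SIAE with DMSO and probe and 100% = probe without SIAE; inhibitors lower polarization as more probe stays unbound to SIAE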
Starred values were filed as active, the others as inactive. Most compounds without a hit are left out; they make up all but 1.8% or so of the library. Unless noted, no stated cut-off is given here; in the data, active means inhibition above about 19%; inactive means the rest.

For CN(C)c1ccc(N2C(=O)CC(Nc3ccc(N4CCOCC4)cc3)C2=O)cc1 (configuration not stated) the results were DDE Tn6 FP inh 0, SIAE primary 11, TCR CD3 inh -7, HTRA1 inh 6, mABHD4 FP 21 and DDE Tn7 FP inh 0.
`C/C(=N\NC(=O)c1cc(O)ccc1O)c1cccc(NC(=O)c2ccc(Cl)cc2)c1` gave DDE Tn6 FP inh 0, SIAE primary 26*, TCR CD3 inh 46*, HTRA1 inh 44*, mABHD4 FP 57*, DDE Tn7 FP inh -1, HTRA1 inh conf 17, BSA probe FL -17, TCR-CD3 inh conf 9, mABHD4 conf 42* and SIAE inh conf 10.
`CN(C)c1ccc(N=Nc2ccc(S(N)(=O)=O)cc2)cc1` gave DDE Tn6 FP inh 6, SIAE primary -5, TCR CD3 inh -3, HTRA1 inh 0, mABHD4 FP -11 and DDE Tn7 FP inh -4.
Screening CN(C1=C(N2CCCCC2)C(=O)c2ccccc2C1=O)c1ccccc1 returned DDE Tn6 FP inh 3, SIAE primary 20*, TCR CD3 inh -10, HTRA1 inh 66*, mABHD4 FP 38*, DDE Tn7 FP inh -4, HTRA1 inh conf 75*, mABHD4 conf 69* and SIAE inh conf 14.
`O=C(COC(=O)CSc1ccc(Cl)cc1)Nc1ccccc1` gave DDE Tn6 FP inh 6, SIAE primary -7, TCR CD3 inh -4, HTRA1 inh -3, mABHD4 FP -3 and DDE Tn7 FP inh 5.
`COC(=O)N/N=C/c1cc(Br)ccc1O` gave DDE Tn6 FP inh 8, SIAE primary 0, TCR CD3 inh -4, HTRA1 inh 4, mABHD4 FP -4 and DDE Tn7 FP inh 2.
O=C1c2ccccc2C(=O)c2c1ccc(C(=O)N1CCCCC1)c2NCCO was read as DDE Tn6 FP inh 10, SIAE primary -5, TCR CD3 inh -1, HTRA1 inh 3, mABHD4 FP 7 and DDE Tn7 FP inh -1.
For Brc1ccc(-c2nnc3c4ccccc4nc(N4CCOCC4)n23)cc1 the results were DDE Tn6 FP inh 6, SIAE primary -5, TCR CD3 inh -1, HTRA1 inh 5, mABHD4 FP 2 and DDE Tn7 FP inh 11.
COc1cccc(C(=O)N2CCCC(c3nc(-c4cccs4)no3)C2)c1 (configuration not stated) was read as DDE Tn6 FP inh 7, SIAE primary 3, TCR CD3 inh 7, HTRA1 inh -6, mABHD4 FP -2 and DDE Tn7 FP inh -5.
For CCC(=O)NC(c1ccc(OC)c(OC)c1)c1cc(Cl)c2cccnc2c1O (configuration not stated) the results were DDE Tn6 FP inh 11, SIAE primary 26*, TCR CD3 inh -1, HTRA1 inh 52*, mABHD4 FP 7, DDE Tn7 FP inh 4, HTRA1 inh conf 81* and SIAE inh conf 11.
For Cc1c2cc(O)c(=O)cc-2oc2cc(O)c(O)cc12 the results were DDE Tn6 FP inh 1, SIAE primary 56*, TCR CD3 inh 184*, HTRA1 inh 49*, mABHD4 FP 35*, DDE Tn7 FP inh 15*, HTRA1 inh conf 125*, BSA probe FL active, TCR-CD3 inh conf active and SIAE inh conf 104*.
Screening Cc1cc(SCC(=O)N/N=C/c2ccc(O)c(O)c2)c(C)cc1Br returned DDE Tn6 FP inh -6, SIAE primary 21*, TCR CD3 inh 2, HTRA1 inh 77*, mABHD4 FP 14, DDE Tn7 FP inh 5, HTRA1 inh conf 76* and SIAE inh conf -19.
Screening CCN(CC)Cc1cc(Nc2c3ccccc3nc3c4ccccc4n(C)c23)cc(CN(CC)CC)c1O returned DDE Tn6 FP inh -4, SIAE primary 17*, TCR CD3 inh 9, HTRA1 inh 38*, mABHD4 FP 33*, DDE Tn7 FP inh -7, HTRA1 inh conf 18 and SIAE inh conf 4.
Screening C/C(=N\NC(=O)c1ccccc1)c1cc2cc([N+](=O)[O-])ccc2oc1=O returned DDE Tn6 FP inh -1, SIAE primary 9, TCR CD3 inh 8, HTRA1 inh 7, mABHD4 FP 3 and DDE Tn7 FP inh -2.
Screening CCN1/C(=C/C=C/c2oc3ccc(-c4ccccc4)cc3[n+]2CC)Oc2ccc(-c3ccccc3)cc21 returned DDE Tn6 FP inh active, SIAE primary 68*, TCR CD3 inh 105*, HTRA1 inh 114*, mABHD4 FP 72*, DDE Tn7 FP inh -6, HTRA1 inh conf 108*, BSA probe FL 152*, TCR-CD3 inh conf 58*, DDE Tn6 FP ctr 53*, DDE Tn6 confirm 93*, mABHD4 conf 89* and SIAE inh conf 12.
Screening COc1ccccc1C(NC(C)=O)c1cc(Cl)c2cccnc2c1O (configuration not stated) returned DDE Tn6 FP inh -1, SIAE primary 22*, TCR CD3 inh 5, HTRA1 inh 49*, mABHD4 FP 6, DDE Tn7 FP inh -2, HTRA1 inh conf 71* and SIAE inh conf 14.
Screening Oc1ccc(N=Cc2ccc(OCc3ccccc3)cc2)cc1 returned DDE Tn6 FP inh 7, SIAE primary 45*, TCR CD3 inh 32*, HTRA1 inh 63*, mABHD4 FP 68*, DDE Tn7 FP inh 3, HTRA1 inh conf -9, BSA probe FL 4, TCR-CD3 inh conf 0, mABHD4 conf 16 and SIAE inh conf 4.
Screening O=C(/C=C/c1ccc(O)c(O)c1)c1ccc(S(=O)(=O)N2CCCCCC2)cc1 returned DDE Tn6 FP inh 0, SIAE primary 45*, TCR CD3 inh 9, HTRA1 inh 55*, mABHD4 FP 25, DDE Tn7 FP inh -10, HTRA1 inh conf 56* and SIAE inh conf -2.

Screens as filed in PubChem.
